# Source: ChEMBL document CHEMBL5370587, “Fungal Anthraquinone Photoantimicrobials Challenge the Dogma of Cationic Photosensitizers” (J Nat Prod, 2023)
# How the values were obtained:
# [1] = system: Candida albicans; assay: Antifungal activity against Candida albicans 501670 assessed as reduction in microbial growth preincubated for 60 mins under dark condition and measured after 20 to 24 hrs at room temperature by RPMI-1640 based dilution assay
# [2] = system: A549; assay: Phototoxicity against human A549 cells assessed as reduction in cell growth preincubated with compound for 24 hrs followed by green light irradiation at 519 nm for 22 mins 23 sec and measured after 48 hrs by SRB assay; assay type: functional, cell-based; conditions: A549, light or radiation study
# Outline: (§1)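 Cells (A549 2000, AGS 2500, T24 1500 per well) seeded in Opti-MEM with 2.4% FCS and dosed 24 h later at six concentrations, 25.0−0.3 μM. After a further 24 h, fresh medium was added and cells got green light (519±33 nm, 30.0 J/cm²). Then 48 h at 37 °C, 5% CO2. Read-out by TCA fixation, SRB stain and absorbance at 540 nm. EC50 from Hill fit with 95% CI.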
# [3] = system: Staphylococcus aureus; assay: Antibacterial activity against Staphylococcus aureus DSM1104 assessed as reduction in microbial growth preincubated for 60 mins under dark condition followed by 530 nm light irradiation and measured after 20 to 24 hrs by muller hinton broth based dilution assay; assay type: functional; conditions: DSM1104, light or radiation study, time 21-25 hrs
# Outline: (§2)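 PhotoMIC (modified EUCAST broth microdilution): 0.5 McFarland suspensions diluted 1:50 in Mueller-Hinton broth (bacteria, 2–8 × 10⁵ CFU/mL) or 1:10 in double-strength RPMI-1640 (yeast, 0.5–2.5 × 10⁵ CFU/mL); ≥10 concentrations, biological triplicates; 60 min dark preincubation, then 30 J/cm² irradiation or dark duplicate plate; 37 °C, 20–24 h; turbidity versus growth control, blanks subtracted.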
# [4] = system: Escherichia coli; assay: Antibacterial activity against Escherichia coli DSM1103 assessed as reduction in microbial growth preincubated for 60 mins under dark condition followed by 428 nm light irradiation and measured after 20 to 24 hrs by muller hinton broth based dilution assay; assay type: functional; conditions: DSM1103, light or radiation study, time 21-25 hrs
# Outline: as §2
# [5] = system: Candida albicans; assay: Antifungal activity against Candida albicans 501670 assessed as reduction in microbial growth preincubated for 60 mins under dark condition followed by 428 nm light irradiation and measured after 20 to 24 hrs by RPMI-1640 based dilution assay; conditions: Candida albicans, 501670, light or radiation study
# [6] = system: Staphylococcus aureus; assay: Antibacterial activity against Staphylococcus aureus DSM1104 assessed as reduction in microbial growth preincubated for 60 mins under dark condition followed by 478 nm light irradiation and measured after 20 to 24 hrs by muller hinton broth based dilution assay; assay type: functional; conditions: DSM1104, light or radiation study, time 21-25 hrs
# Outline: as §2
# [7] = system: T-24; assay: Photo index, ratio of EC50 for human T24 cells killed in the absence of light to EC50 for human T24 cells killed after irradiation; assay type: functional
# Outline: (§3)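 SRB assay: cells seeded in Opti-MEM with 2.4% FCS, treated 24 h later with 0.3–25.0 μM, medium replaced after 24 h. Duplicate plates were irradiated with blue light (468 nm, 9.3 J/cm²) or green light (519 nm, 30.0 J/cm²), or kept dark, then held 48 h at 37 °C, 5% CO₂. EC50 from Hill fit; photoindex = EC50 dark / EC50 irradiated.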
# [8] = system: Candida albicans; assay: Antifungal activity against Candida albicans 501670 assessed as reduction in microbial growth preincubated for 60 mins under dark condition followed by 478 nm light irradiation and measured after 20 to 24 hrs by RPMI-1640 based dilution assay; conditions: Candida albicans, 501670, light or radiation study
# [9] = system: Staphylococcus aureus; assay: Antibacterial activity against Staphylococcus aureus DSM1104 assessed as reduction in microbial growth preincubated for 60 mins under dark condition followed by 428 nm light irradiation and measured after 20 to 24 hrs by muller hinton broth based dilution assay; assay type: functional; conditions: DSM1104, light or radiation study, time 21-25 hrs
# Outline: as §2
# [10] = system: T-24; assay: Phototoxicity against human T24 cells assessed as reduction in cell growth preincubated with compound for 24 hrs followed by green light irradiation at 519 nm for 22 mins 23 sec and measured after 48 hrs by SRB assay; assay type: functional, cell-based; conditions: T-24, light or radiation study
# Outline: as §1
# [11] = system: A549; assay: Phototoxicity against human A549 cells assessed as reduction in cell growth preincubated with compound for 24 hrs followed by blue light irradiation at 468 nm for 7 mins 30 sec and measured after 48 hrs by SRB assay; assay type: functional, cell-based; conditions: A549, light or radiation study
# Outline: (§4)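 Cells (A549 2000, AGS 2500, T24 1500 per well) seeded in Opti-MEM with 2.4% FCS. After 24 h, treated with 25.0−0.3 μM (six levels). After another 24 h, medium was replaced and cells got blue light (468±27 nm, 9.3 J/cm²). Held 48 h at 37 °C, 5% CO2, then TCA-fixed and SRB-stained, read at 540 nm. EC50 from variable-slope fit with 95% CI.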
# [12] = system: T-24; assay: Phototoxicity against human T24 cells assessed as reduction in cell growth preincubated with compound for 24 hrs followed by blue light irradiation at 468 nm for 7 mins 30 sec and measured after 48 hrs by SRB assay; assay type: functional, cell-based; conditions: T-24, light or radiation study
# Outline: as §4
# [13] = system: A549; assay: Phototoxicity against human A549 cells assessed as reduction in cell growth preincubated with compound for 24 hrs under dark condition and measured after 48 hrs by SRB assay; assay type: functional, cell-based; conditions: A549, light or radiation study
# Outline: (§5)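 Dark control plate processed the same way: cells (A549 2000, AGS 2500, T24 1500 per well) in Opti-MEM with 2.4% FCS, dosed at 25.0−0.3 μM 24 h after seeding. Medium renewed after 24 h, then 48 h further at 37 °C, 5% CO2 without light. SRB read-out at 540 nm after TCA fixation. EC50 with 95% CI from variable-slope fit.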
# [14] = system: AGS; assay: Phototoxicity against human AGS cells assessed as reduction in cell growth preincubated with compound for 24 hrs followed by green light irradiation at 519 nm for 22 mins 23 sec and measured after 48 hrs by SRB assay; assay type: functional, cell-based; conditions: light or radiation study
# Outline: as §1
# [15] = system: Staphylococcus aureus; assay: Antibacterial activity against Staphylococcus aureus DSM1104 assessed as reduction in microbial growth preincubated for 60 mins under dark condition and measured after 20 to 24 hrs at room temperature by muller hinton broth based dilution assay; assay type: functional; conditions: time 20-24 hrs
# Outline: (§6)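 Bacteria grown overnight at 37 °C for 15−18 h in the dark, then set to 0.5 McFarland (read at 600 nm) and diluted 1:50 in Müller-Hinton broth to (2–8) × 10⁵ CFU/mL. Dark plate held at room temperature, then incubated at 37 °C. After 20−24 h, turbidity was read against the untreated growth control, with blanks subtracted. Compounds tested at ≥10 concentrations in biological triplicate.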
# [16] = system: A549; assay: Photo index, ratio of EC50 for human A549 cells killed in the absence of light to EC50 for human A549 cells killed after irradiation; assay type: functional
# Outline: as §3
# [17] = system: AGS; assay: Phototoxicity against human AGS cells assessed as reduction in cell growth preincubated with compound for 24 hrs under dark condition and measured after 48 hrs by SRB assay; assay type: functional, cell-based; conditions: light or radiation study
# Outline: as §5
# [18] = system: Candida albicans; assay: Antifungal activity against Candida albicans 501670 assessed as reduction in microbial growth preincubated for 60 mins under dark condition followed by 530 nm light irradiation and measured after 20 to 24 hrs by RPMI-1640 based dilution assay; conditions: Candida albicans, 501670, light or radiation study
# [19] = system: AGS; assay: Phototoxicity against human AGS cells assessed as reduction in cell growth preincubated with compound for 24 hrs followed by blue light irradiation at 468 nm for 7 mins 30 sec and measured after 48 hrs by SRB assay; assay type: functional, cell-based; conditions: light or radiation study
# Outline: as §4
# [20] = system: T-24; assay: Phototoxicity against human T24 cells assessed as reduction in cell growth preincubated with compound for 24 hrs under dark condition and measured after 48 hrs by SRB assay; assay type: functional, cell-based; conditions: T-24, light or radiation study
# Outline: as §5
# [21] = system: Candida albicans; assay: Antifungal activity against Candida albicans 501670 assessed as reduction in microbial growth preincubated for 60 mins under dark condition followed by 428 to 530 nm light irradiation and measured after 20 to 24 hrs by muller hinton broth based dilution assay; assay type: functional; conditions: Candida albicans, 501670, light or radiation study; in the assay text read “RPMI-1640” for “muller hinton broth”; time 21-25 hrs
# Outline: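 Yeast set to 0.5 McFarland (530 nm), diluted 1:10 in double-strength RPMI-1640 to (0.5−2.5) × 10⁵ CFU/mL. Irradiated at H = 30 J/cm² after 60 min dark preincubation, then kept dark at 37 °C for 20−24 h. Growth inhibition by turbidity versus growth control, blanks subtracted. ≥10 concentrations in biological triplicate.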
# [22] = system: Escherichia coli; assay: Antibacterial activity against Escherichia coli DSM1103 assessed as reduction in microbial growth preincubated for 60 mins under dark condition and measured after 20 to 24 hrs at room temperature by muller hinton broth based dilution assay; assay type: functional; conditions: time 20-24 hrs
# Outline: as §6
# [23] = system: Escherichia coli; assay: Antibacterial activity against Escherichia coli DSM1103 assessed as reduction in microbial growth preincubated for 60 mins under dark condition followed by 428 to 530 nm light irradiation and measured after 20 to 24 hrs by muller hinton broth based dilution assay; assay type: functional; conditions: DSM1103, light or radiation study, time 21-25 hrs
# Outline: (§7)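 Bacterial inoculum set to 0.5 McFarland (600 nm) and diluted 1:50 in Müller-Hinton broth to (2–8) × 10⁵ CFU/mL. After 60 min dark preincubation the plate received H = 30 J/cm² from LED panels (468±27, 519±33, 478±22 or 523±33 nm). Incubated at 37 °C in the dark for 20−24 h. Turbidity read against growth control, blanks subtracted. ≥10 concentrations, biological triplicate.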
# [24] = system: Staphylococcus aureus; assay: Antibacterial activity against Staphylococcus aureus DSM1104 assessed as reduction in microbial growth preincubated for 60 mins under dark condition followed by 428 to 530 nm light irradiation and measured after 20 to 24 hrs by muller hinton broth based dilution assay; assay type: functional; conditions: DSM1104, light or radiation study, time 21-25 hrs
# Outline: as §7
smiles,measurement,setting,value
COc1c(O)c(O)c2c(c1O)C(=O)c1cc(C)cc(O)c1C2=O,MIC,[1],> 79 µM
same,EC50,[2],16.2 µM
same,MIC,[3],2.37 µM
same,MIC,[4],> 79 µM
same,MIC,[5],39.5 µM
same,MIC,[6],4.74 µM
same,Ratio EC50,[7],2.1
same,MIC,[8],19.7 µM
same,MIC,[9],39.5 µM
same,EC50,[10],11.6 µM
same,EC50,[11],> 25 µM
same,EC50,[12],> 25 µM
same,EC50,[13],> 25 µM
same,EC50,[14],> 25 µM
same,MIC,[15],> 79 µM
same,Ratio EC50,[16],>1.5
same,EC50,[17],> 25 µM
same,MIC,[18],39.5 µM
same,EC50,[19],> 25 µM
same,EC50,[20],24.7 µM
Cc1cc(O[C@@H]2O[C@H](CO)[C@@H](O)[C@H](O)[C@H]2O)c2c(c1)C(=O)c1cc(O)cc(O)c1C2=O,MIC,[1],> 115 µM
same,MIC,[21],> 115 µM
same,MIC,[22],> 115 µM
same,EC50,[11],> 25 µM
same,MIC,[23],> 115 µM
same,EC50,[12],> 25 µM
same,EC50,[13],> 25 µM
same,MIC,[15],> 115 µM
same,MIC,[24],> 115 µM
same,EC50,[17],> 25 µM
same,EC50,[19],> 25 µM
same,EC50,[20],> 25 µM
Cc1cc(O[C@@H]2O[C@H](CO)[C@@H](O)[C@H](O)[C@H]2O)c2c(c1)C(=O)c1cc(O[C@@H]3O[C@H](CO)[C@@H](O)[C@H](O)[C@H]3O)cc(O)c1C2=O,MIC,[1],> 84 µM
same,MIC,[21],> 84 µM
same,MIC,[22],> 84 µM
same,EC50,[11],> 25 µM
same,MIC,[23],> 84 µM
same,EC50,[12],> 25 µM
same,EC50,[13],> 25 µM
same,MIC,[15],> 84 µM
same,MIC,[24],> 84 µM
same,EC50,[17],> 25 µM
same,EC50,[19],> 25 µM
same,EC50,[20],> 25 µM
COc1c(O)c(O)c2c(c1O)C(=O)c1cc(C)cc(O[C@@H]3O[C@H](CO)[C@@H](O)[C@H](O)[C@H]3O)c1C2=O,MIC,[1],> 105 µM
same,EC50,[2],> 25 µM
same,MIC,[21],> 105 µM
same,MIC,[22],> 105 µM
same,EC50,[10],> 25 µM
same,EC50,[11],> 25 µM
same,MIC,[23],> 105 µM
same,EC50,[12],> 25 µM
same,EC50,[13],> 25 µM
same,EC50,[14],> 25 µM
same,MIC,[15],> 105 µM
same,MIC,[24],> 105 µM
same,EC50,[17],> 25 µM
same,EC50,[19],> 25 µM
same,EC50,[20],> 25 µM
C[C@@H]1[C@H](O)[C@@H](C)/C=C/C=C/C=C/C=C/C=C/C=C/C=C/[C@H](O[C@@H]2O[C@H](C)[C@@H](O)[C@H](N)[C@@H]2O)C[C@@H]2O[C@](O)(C[C@@H](O)C[C@@H](O)[C@H](O)CC[C@@H](O)C[C@@H](O)CC(=O)O[C@H]1C)C[C@H](O)[C@H]2C(=O)O [AMPHOTERICIN B],MIC,[1],0.22 µM
O=C(N[C@H](CO)[C@H](O)c1ccc([N+](=O)[O-])cc1)C(Cl)Cl [CHLORAMPHENICOL],MIC,[22],6.1 µM
CC[C@H]1OC(=O)[C@H](C)[C@@H](O[C@H]2C[C@@](C)(OC)[C@@H](O)[C@H](C)O2)[C@H](C)[C@@H](O[C@@H]2O[C@H](C)C[C@H](N(C)C)[C@H]2O)[C@](C)(O)C[C@@H](C)C(=O)[C@H](C)[C@@H](O)[C@]1(C)O [ERYTHROMYCIN],MIC,[15],1.4 µM
